# From ChEMBL document CHEMBL1154185 (J Med Chem, 2009)
# Calls of active or inactive are those of the source.
# How the values were obtained:
# [1] = Toxicity in iv dosed mouse administered once daily for 5 consecutive days measured after 28 days; type: organism-based; conditions: in vivo
# Method in brief: (§1)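 Healthy mice given compound i.v. (tail vein) in 50 μL saline once daily for 5 consecutive days (Monday-Friday) at 5, 10, 20, 40 or 80 mg/kg; 3 mice per group; body weight and survival followed over 28 days; MTD defined as dose just below lowest dose killing at least one mouse; means ± SEM.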
# [2] = tested on: A549; assay: Reduction of colony formation in undifferentiated proapoptotic stimuli-resistant human A549 cells at 5 uM under anchorage-independent culture conditions by quantitative video microscopy; type: functional, cell-based
# Method in brief: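 Soft-agar (anchorage-independent) culture of A549 cells, without or with 5 μM, for 38 days after plating. Colonies counted in three 0.4 mm² areas per condition, experiment in hexaplicate. Means ± SEMs.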
# [3] = tested on: A549; assay: Increase in polymerized actin levels in proapoptotic stimuli-resistant human A549 cells at 5 uM after 6 hrs by fluorescence microscopy; type: functional, cell-based
# [4] = tested on: A549; assay: Cytostatic activity against proapoptotic stimuli-resistant human A549 cells at 5 uM after 72 hrs by quantitative video microscopy; type: functional, cell-based
# Method in brief: (§2)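 Phase-contrast time-lapse videomicroscopy with 5 μM for 72 h vs untreated control. Growth level = cell count in last frame / first frame (0 h). Global growth ratio compares treated with control growth level. Counts done in triplicate with an interactive tool. Morphology followed over the same period.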
# [5] = tested on: A549; assay: Growth inhibition of proapoptotic stimuli-resistant human A549 cells after 72 hrs by MTT assay; type: functional, cell-based; conditions: Homo sapiens, A549, 72 h
# Method in brief: (§3)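 Cells plated 24 h in 96-well plates (10,000-40,000 cells/mL by cell type) in MEM (5% or 10% heat-inactivated FBS; with 100 μM non-essential amino acids for WI-38 and NHDF) or RPMI 10% FBS (A549), then exposed 72 h to compound up to 100 μM; MTT reduction read at 570 nm (reference 630 nm); sextuplicate.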
# [6] = Growth inhibition of human WI38 cells after 72 hrs by MTT assay; type: cell-based; conditions: WI-38, 72 h; method in brief: as §3
# [7] = tested on: U-373MG ATCC; assay: Induction of non-apoptotic cell death in human U373 cells at 50 uM after 72 hrs by annexin-V/propidium iodide staining based flow cytometry; type: functional
# Method in brief: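 Flow cytometry with annexin-V/propidium iodide double staining after 72 h. U373 given 0, 5 or 50 μM; MCF-7 treated 72 h with a 1 μM pro-apoptotic positive control. Early apoptosis = AV+/PI−, late = AV+/PI+, non-apoptotic death = AV−/PI+. Means ± SEMs.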
# [8] = tested on: U-373MG ATCC; assay: Increase in polymerized actin levels in proapoptotic stimuli-resistant human U373 cells at 5 uM after 6 hrs by fluorescence microscopy; type: functional, cell-based
# Method in brief: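 U373 cells, untreated or exposed to 5 μM for 6 h, stained and imaged by computer-assisted fluorescence microscopy. Fibrillar (polymerized) actin labelled with Alexa Fluor488-phallacidin (green); globular actin with Alexa Fluor594-DNase I (red).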
# [9] = tested on: U-373MG ATCC; assay: Reduction of colony formation in undifferentiated proapoptotic stimuli-resistant human U373 cells at 0.5 uM under anchorage-independent culture conditions by quantitative video microscopy; type: functional, cell-based
# [10] = tested on: U-373MG ATCC; assay: Inhibition of cell migration of proapoptotic stimuli-resistant human U373 cells at 5 uM by quantitative video microscopy; type: functional, cell-based
# Method in brief: (§4)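 Quantitative videomicroscopy of cells untreated or given 0.5 or 5 μM. Migration scored as MRDO, the greatest linear distance each single cell travels from its origin, over 12 or 24 h of observation. Means ± SEMs.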
# [11] = tested on: A549; assay: Reduction of colony formation in undifferentiated proapoptotic stimuli-resistant human A549 cells at 5 uM under anchorage-independent culture conditions by quantitative video microscopy
# [12] = Growth inhibition of human WS1 cells after 72 hrs by MTT assay; type: cell-based; conditions: WS1, 72 h; method in brief: as §3
# [13] = Growth inhibition of proapoptotic stimuli-sensitive human Hs683 cells after 72 hrs by MTT assay; type: functional, cell-based, Hs 683; conditions: Homo sapiens, Hs 683, 72 h
# Method in brief: (§5)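 MTT assay. Cells were plated at 10,000–40,000 cells/mL and left 24 h to attach, then exposed to compound for 72 h (untreated controls). Formazan was read at 570 nm (reference 630 nm). Tested up to 10 μM (first panel) or up to 100 μM (second panel). Sextuplicate. U373 grown in MEM + 5% FBS; Hs683, SK-MEL-28 and B16F10 in RPMI + 10% FBS.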
# [14] = tested on: B16-F10; assay: Antitumor activity against mouse B16F10 cells implanted in B6D2F1 mouse assessed as increase in mouse survival at 40 mg/kg, iv administered thrice weekly for 3 consecutive weeks starting from 5th day post tumor grafting; type: functional, organism-based; parameters: dose 40 mg/kg
# Method in brief: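 Female B6D2F1 mice (17-19 g) received stereotactic brain implants of B16F10 melanoma cells, all on the same day. Treatment started on day 5 post-graft: 40 mg/kg i.v. (tail vein) in 50 μL, Mon/Wed/Fri for 3 consecutive weeks. Controls received 50 μL saline i.v.; the reference arm got cisplatin 5 mg/kg i.p. on the same schedule. 11 mice per group; survival analysed.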
# [15] = tested on: U-373MG ATCC; assay: Cytotoxic activity against proapoptotic stimuli-resistant human U373 cells assessed as induction of cell death at 5 uM after 72 hrs by quantitative video microscopy; type: functional, cell-based; method in brief: as §2
# [16] = tested on: U-373MG ATCC; assay: Cytostatic activity against proapoptotic stimuli-resistant human U373 cells at 5 uM after 72 hrs by quantitative video microscopy; type: functional, cell-based; method in brief: as §2
# [17] = tested on: SK-MEL-28; assay: Growth inhibition of proapoptotic stimuli-resistant human SK-MEL-28 cells after 72 hrs by MTT assay; type: functional, cell-based; conditions: Homo sapiens, SK-MEL-28, 72 h; method in brief: as §5
# [18] = tested on: A549; assay: Inhibition of cytokinesis in proapoptotic stimuli-resistant human A549 cells at 5 uM after 72 hrs by quantitative video microscopy; type: functional, cell-based
# Method in brief: (§6)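 Quantitative videomicroscopy with 5 μM for 72 h. Mitoses counted within a 2 mm² frame over the 72 h observation. Single cells in treated colonies were tracked at high magnification to follow mitosis and cytokinesis over time.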
# [19] = Growth inhibition of proapoptotic stimuli-resistant human U373 cells after 72 hrs by MTT assay; type: functional, cell-based, U-373MG ATCC; conditions: Homo sapiens, U373 MG, 72 h; method in brief: as §5
# [20] = Reduction in mitosis occurrence in proapoptotic stimuli-resistant human U373 cells at 5 uM after 72 hrs by quantitative video microscopy; type: functional, U-373MG ATCC; parameters: scale not given: the % may be the effect or the level left
# Method in brief: (§7)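 Cells treated 72 h with 5 μM compound and filmed by computer-assisted phase-contrast videomicroscopy; mitoses counted within a 2 mm² frame over the 72 h observation period, compared with untreated control.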
# [21] = Growth inhibition of proapoptotic stimuli-resistant human OE21 cells after 72 hrs by MTT assay; type: functional, cell-based; conditions: Homo sapiens, OE21, 72 h
# [22] = tested on: U-373MG ATCC; assay: Increase in actin cytoskeleton rigidity in proapoptotic stimuli-resistant human U373 cells at 5 uM after 6 hrs by fluorescence microscopy
# [23] = tested on: U-373MG ATCC; assay: Inhibition of cytokinesis in proapoptotic stimuli-resistant human U373 cells at 5 uM after 72 hrs by quantitative video microscopy; type: functional, cell-based; method in brief: as §6
# [24] = tested on: A549; assay: Inhibition of cell migration of proapoptotic stimuli-resistant human A549 cells at 5 uM by quantitative video microscopy; type: functional, cell-based; method in brief: as §4
# [25] = tested on: B16-F10; assay: Growth inhibition of proapoptotic stimuli-sensitive mouse B16F10 cells after 72 hrs by MTT assay; type: functional, cell-based; conditions: Mus musculus, B16-F10, 72 h; method in brief: as §5
# [26] = tested on: A549; assay: Reduction in mitosis occurrence in proapoptotic stimuli-resistant human A549 cells at 5 uM after 72 hrs by quantitative video microscopy; type: functional; parameters: scale not given: the % may be the effect or the level left; method in brief: as §7
# [27] = tested on: B16-F10; assay: Antitumor activity against mouse B16F10 cells implanted in iv dosed B6D2F1 mouse assessed as active dose increasing mouse survival administered thrice weekly for 3 consecutive weeks starting from 5th day post tumor grafting; type: functional
# [28] = tested on: U-373MG ATCC; assay: Reduction of colony formation in undifferentiated proapoptotic stimuli-resistant human U373 cells at 5 uM under anchorage-independent culture conditions by quantitative video microscopy; type: functional, cell-based
# [29] = tested on: A549; assay: Cytotoxic activity against proapoptotic stimuli-resistant human A549 cells assessed as induction of cell death at 5 uM after 72 hrs by quantitative video microscopy; type: functional, cell-based; method in brief: as §2
# [30] = tested on: NHDF; assay: Growth inhibition of human NHDF after 72 hrs by MTT assay; type: cell-based; method in brief: as §3
# [31] = tested on: Mus musculus; assay: Toxicity in iv dosed mouse assessed as reduction of body weight at 5 to 80 mg/kg, iv administered once daily for 5 consecutive days measured after 28 days; type: organism-based; parameters: dose 5-80 mg/kg, route intravenous; conditions: in vivo, 672 h; method in brief: as §1
structure (smiles),measurement,setting,value
O[C@H]1[C@H]2c3cc4c(cc3CN3CCC(=C[C@@H]1O)[C@H]23)OCO4 [LYCORINE],MTD at 672 h,[1],> 80 mg/kg
same,Activity,[2],Active
same,Activity,[3],Active
same,Activity,[4],Active
same,IC50,[5],4.3 µM
same,IC50,[6],> 100 µM
same,Activity,[7],Active
same,Activity,[8],Active
same,Activity,[9],Active
same,Activity,[10],Active
same,Activity,[11],Active
same,IC50,[12],> 100 µM
same,IC50,[13],6.7 µM
same,Activity,[14],Active
same,Activity,[15],inactive
same,Activity,[16],Active
same,IC50,[17],8.5 µM
same,Activity,[18],Active
same,IC50,[19],7.6 µM
same,Activity,[20],>=90%
same,IC50,[21],5.1 µM
same,Activity,[22],Active
same,Activity,[23],Active
same,Activity,[24],Active
same,IC50,[25],6.3 µM
same,Activity,[26],>=90%
same,Dose,[27],40 mg/kg
same,Activity,[28],Active
same,Activity,[29],inactive
same,IC50,[30],> 100 µM
same,Activity,[31],Non-toxic
